From ChEMBL document CHEMBL1140976, “1,2,3,4-tetrahydro-2-thioxopyrimidine analogs of combretastatin-A4” (Eur J Med Chem, 2008)

Experiments:
Type in all cases: functional, cell-based
[1] = tested on: B16; experiment: Cytotoxicity against mouse B16 cells after 72 hrs by MTT assay; conditions: B16, 72 h
In short: (§1)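 72-h MTT assay on murine cell lines (B16 melanoma, L1210 leukemia) grown in culture. IC50 is the compound concentration needed to reduce the cell population by 50% relative to an untreated control.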

[2] = tested on: L1210; experiment: Cytotoxicity against mouse L1210 cells after 72 hrs by MTT assay; conditions: L1210, 72 h; in short: as §1
[3] = tested on: A10; experiment: Reduction of cellular microtubules in interphase rat A10 cells
In short: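 Interphase cellular microtubules scored in A-10 aortic smooth muscle cells after exposure to compound. EC50 is the effective concentration that causes 50% loss of cellular microtubules.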

| Compound | IC50 [1] | IC50 [2] | EC50 [3] |
| --- | --- | --- | --- |
| COc1ccc(C2C=C(c3cc(OC)c(OC)c(OC)c3)NC(=S)N2)cc1OC (stereo unspecified) | > 100 µM | 56.3 µM | – |
| COc1ccc(OC)c(C2C=C(c3cc(OC)c(OC)c(OC)c3)NC(=S)N2)c1 (stereo unspecified) | 36 µM | 32 µM | – |
| COc1ccc(C2C=C(c3cc(OC)c(OC)c(OC)c3)NC(=S)N2)cc1[N+](=O)[O-] (stereo unspecified) | > 100 µM | > 100 µM | – |
| COc1cc(C2=CC(c3ccc(Cl)cc3)NC(=S)N2)cc(OC)c1OC (stereo unspecified) | 55.5 µM | 48.3 µM | – |
| COc1cc(C2=CC(c3cc(OC)c(OC)c(OC)c3)NC(=S)N2)cc(OC)c1OC (stereo unspecified) | > 100 µM | > 100 µM | – |
| COc1cc(OC)c(C2C=C(c3cc(OC)c(OC)c(OC)c3)NC(=S)N2)c(OC)c1 (stereo unspecified) | 6.3 µM | 5.7 µM | – |
| COc1cc(OC)c(C2C=C(c3cc(OC)ccc3OC)NC(=S)N2)c(OC)c1 (stereo unspecified) | 6.1 µM | 0.4 µM | 2.9 µM |
| COc1ccc(OC)c(C2=CC(c3ccc(OC)c([N+](=O)[O-])c3)NC(=S)N2)c1 (stereo unspecified) | 42 µM | 2.2 µM | – |
| COc1cccc(C2C=C(c3cc(OC)c(OC)c(OC)c3)NC(=S)N2)c1 (stereo unspecified) | 59.5 µM | > 100 µM | – |
| COc1ccc(C2C=C(c3cc(OC)c(OC)c(OC)c3)NC(=S)N2)cc1O (stereo unspecified) | 6 µM | 0.5 µM | 4.4 µM |
| COc1cc(C2=CC(c3ccc([N+](=O)[O-])cc3)NC(=S)N2)cc(OC)c1OC (stereo unspecified) | > 100 µM | > 100 µM | – |
| COc1ccc(/C=C\c2cc(OC)c(OC)c(OC)c2)cc1O [COMBRETASTATIN A4] | 0.003 µM | 0.002 µM | – |
